Key:
Klebsiella pneumoniae [1] = test: Antibacterial activity against Klebsiella pneumoniae 8085.; type: functional
Summary of the method: (§1)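 Agar dilution MIC on IsoSensitest agar or Mueller Hinton agar with 10% horse blood and IsoVitaleX. Overnight cultures were grown in BHI broth for staphylococci and enterobacteria, or in BHI plus 10% bovine serum for streptococci and enterococci, then diluted 1:100. Compounds were tested at 0.125-64 µg/mL. Plates were incubated aerobically at 37 °C for about 20 h. MIC = first concentration with no visible growth.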

Klebsiella pneumoniae [2] = test: Antibacterial activity against Klebsiella pneumoniae 63.; type: functional; summary of the method: as §1
Staphylococcus aureus [3] = test: Antibacterial activity against Staphylococcus aureus 25701.; type: functional; summary of the method: as §1
Staphylococcus aureus [4] = test: Antibacterial activity against Staphylococcus aureus 25470.; type: functional; summary of the method: as §1
DNA topoisomerase II = DNA topoisomerase II (Homo sapiens, UniProt P11388+Q02880); test: […] human DNA Topoisomerase II; type: protein assay
Summary of the method: (§2)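 Human topoisomerase reactions used supercoiled pBR322 (100 ng) with 1 unit enzyme in the supplier's reaction buffer and compounds in DMSO. Incubation was 30 min, stopped with SDS/sucrose dye.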

Escherichia coli = test: Antibacterial activity against Escherichia coli Neumann.; type: functional; summary of the method: as §1
[5] = test system: Staphylococcus haemolyticus; test: Antibacterial activity against Staphylococcus haemolyticus 146.; type: functional; summary of the method: as §1
Enterococcus faecium [6] = test: Antibacterial activity against Enterococcus faecium 27266.; type: functional; summary of the method: as §1
Enterococcus faecalis [7] = test: Antibacterial activity against Enterococcus faecalis 27253.; type: functional; summary of the method: as §1
DNA topoisomerase 1 = target: T1, DNA topoisomerase 1 (Homo sapiens, UniProt P11387); test: Antibacterial activity against human DNA Topo I.; summary of the method: as §2
T1 sequence (P11387 whole entry): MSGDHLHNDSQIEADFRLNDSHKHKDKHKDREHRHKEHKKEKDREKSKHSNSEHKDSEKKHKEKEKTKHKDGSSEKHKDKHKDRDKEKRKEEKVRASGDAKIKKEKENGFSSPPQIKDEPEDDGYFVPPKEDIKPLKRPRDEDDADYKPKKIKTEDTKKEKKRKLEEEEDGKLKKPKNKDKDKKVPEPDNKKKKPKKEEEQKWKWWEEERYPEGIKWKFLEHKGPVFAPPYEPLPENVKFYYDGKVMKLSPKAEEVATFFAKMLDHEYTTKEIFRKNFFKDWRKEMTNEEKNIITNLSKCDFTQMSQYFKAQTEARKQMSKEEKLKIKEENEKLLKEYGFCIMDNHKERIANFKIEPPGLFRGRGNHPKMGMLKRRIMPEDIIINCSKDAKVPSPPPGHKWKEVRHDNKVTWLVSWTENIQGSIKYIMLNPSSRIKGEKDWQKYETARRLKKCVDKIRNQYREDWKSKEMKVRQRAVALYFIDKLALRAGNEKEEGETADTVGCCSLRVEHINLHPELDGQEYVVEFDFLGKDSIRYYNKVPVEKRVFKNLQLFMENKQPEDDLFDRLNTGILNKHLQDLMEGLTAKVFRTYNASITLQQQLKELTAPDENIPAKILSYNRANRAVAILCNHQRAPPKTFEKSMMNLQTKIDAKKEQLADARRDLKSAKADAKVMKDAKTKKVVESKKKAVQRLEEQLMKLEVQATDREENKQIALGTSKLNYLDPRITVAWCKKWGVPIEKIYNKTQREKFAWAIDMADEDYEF

[8] = test system: Staphylococcus epidermidis; test: Antibacterial activity against Staphylococcus epidermidis 193.; type: functional; summary of the method: as §1
Streptococcus pyogenes [9] = test: Antibacterial activity against Streptococcus pyogenes 4851.; type: functional; summary of the method: as §1
Streptococcus pyogenes [10] = test: Antibacterial activity against Streptococcus pyogenes 7029.; type: functional; summary of the method: as §1
Enterococcus faecium [11] = test: Antibacterial activity against Enterococcus faecium L4001.; type: functional; summary of the method: as §1
Staphylococcus aureus [12] = test: Antibacterial activity against Staphylococcus aureus 9TV.; type: functional; summary of the method: as §1
Proteus vulgaris = test: Antibacterial activity against Proteus vulgaris 1017.; type: functional; summary of the method: as §1
Staphylococcus aureus [13] = test: Antibacterial activity against Staphylococcus aureus 133.; type: functional; summary of the method: as §1
Enterococcus faecalis [14] = test: Antibacterial activity against Enterococcus faecalis 27251.; type: functional; summary of the method: as §1
Streptococcus pyogenes [15] = test: Antibacterial activity against Streptococcus pyogenes Wacker.; type: functional; summary of the method: as §1
Staphylococcus aureus [16] = test: Antibacterial activity against Staphylococcus aureus 48 N.; type: functional; summary of the method: as §1
Staphylococcus aureus [17] = test: Antibacterial activity against Staphylococcus aureus 44(25508).; type: functional; summary of the method: as §1
[18] = test system: Staphylococcus saprophyticus; test: Antibacterial activity against Staphylococcus saprophyticus 2916.; type: functional; summary of the method: as §1
Streptococcus pyogenes [19] = test: Antibacterial activity against Streptococcus pyogenes 4333.; type: functional; summary of the method: as §1
Proteus mirabilis = test: Antibacterial activity against Proteus mirabilis 1235.; type: functional; summary of the method: as §1
Streptococcus pyogenes [20] = test: Antibacterial activity against Streptococcus pyogenes.; type: functional; summary of the method: as §1
Staphylococcus aureus [21] = test: Antibacterial activity against Staphylococcus aureus QR-54.; type: functional; summary of the method: as §1
[22] = test system: Staphylococcus epidermidis; test: Antibacterial activity against Staphylococcus epidermidis.; type: functional; summary of the method: as §1
Enterococcus faecalis [23] = test: Antibacterial activity against Enterococcus faecalis.; type: functional; summary of the method: as §1
Staphylococcus aureus [24] = test: Antibacterial activity against Staphylococcus aureus 25923.; type: functional; summary of the method: as §1

COC(=O)c1c(Br)c(OC)cc(O)c1CSC[C@H](Nc1nc(-c2ccc([N+](=O)[O-])cc2)cs1)C(=O)OC
> 392 µM: IC50 (DNA topoisomerase 1)
0.5 µg/mL: MIC [8]
> 64 µg/mL: MIC (Klebsiella pneumoniae [1]) | MIC (Klebsiella pneumoniae [2]) | MIC (Escherichia coli) | MIC (Proteus vulgaris) | MIC (Proteus mirabilis)
1 µg/mL: MIC (Staphylococcus aureus [3]) | MIC (Staphylococcus aureus [4]) | MIC [5] | MIC (Enterococcus faecalis [7]) | MIC (Streptococcus pyogenes [9]) | MIC (Staphylococcus aureus [12]) | MIC (Staphylococcus aureus [13]) | MIC (Streptococcus pyogenes [15]) | MIC (Staphylococcus aureus [16]) | MIC [18] | MIC (Streptococcus pyogenes [19])
2 µg/mL: MIC (Enterococcus faecium [6]) | MIC (Streptococcus pyogenes [10]) | MIC (Enterococcus faecium [11]) | MIC (Enterococcus faecalis [14]) | MIC (Staphylococcus aureus [17])
15 µg/mL: IC50 (DNA topoisomerase II)

COC(=O)c1c(Br)c(OC)cc(O)c1CSC[C@H](Nc1nc(-c2ccc([N+](=O)[O-])cc2)cs1)C1=NOCCO1
> 64 µg/mL: MIC (Klebsiella pneumoniae [1]) | MIC (Klebsiella pneumoniae [2]) | MIC (Escherichia coli) | MIC (Proteus vulgaris) | MIC (Proteus mirabilis)
0.5 µg/mL: MIC (Enterococcus faecium [6]) | MIC (Enterococcus faecalis [7]) | MIC (Streptococcus pyogenes [10]) | MIC (Enterococcus faecium [11]) | MIC (Enterococcus faecalis [14])
60 µg/mL: IC50 (DNA topoisomerase II)
> 375 µM: IC50 (DNA topoisomerase 1)
0.25 µg/mL: MIC (Staphylococcus aureus [4]) | MIC (Streptococcus pyogenes [9]) | MIC (Staphylococcus aureus [12]) | MIC (Staphylococcus aureus [13]) | MIC (Streptococcus pyogenes [15]) | MIC (Staphylococcus aureus [16]) | MIC (Staphylococcus aureus [17]) | MIC (Streptococcus pyogenes [19])
< 0.12 µg/mL: MIC (Staphylococcus aureus [3]) | MIC [5] | MIC [8] | MIC [18]

COC(=O)c1c(Br)c(OC)cc(O)c1CSC[C@H](Nc1nc(-c2ccc([N+](=O)[O-])cc2)cs1)c1nc(C)no1
60 µg/mL: IC50 (DNA topoisomerase II)
> 64 µg/mL: MIC (Klebsiella pneumoniae [1]) | MIC (Klebsiella pneumoniae [2]) | MIC (Escherichia coli) | MIC (Proteus vulgaris) | MIC (Proteus mirabilis)
< 0.12 µg/mL: MIC (Staphylococcus aureus [3]) | MIC [8] | MIC (Streptococcus pyogenes [19])
0.5 µg/mL: MIC (Enterococcus faecium [6]) | MIC (Streptococcus pyogenes [10]) | MIC (Enterococcus faecium [11]) | MIC (Enterococcus faecalis [14])
0.12 µg/mL: MIC (Streptococcus pyogenes [20]) | MIC [22] | MIC (Staphylococcus aureus [24])
0.25 µg/mL: MIC (Staphylococcus aureus [4]) | MIC [5] | MIC (Enterococcus faecalis [7]) | MIC (Streptococcus pyogenes [9]) | MIC (Staphylococcus aureus [12]) | MIC (Staphylococcus aureus [21]) | MIC (Staphylococcus aureus [13]) | MIC (Streptococcus pyogenes [15]) | MIC (Enterococcus faecalis [23]) | MIC (Staphylococcus aureus [16]) | MIC (Staphylococcus aureus [17]) | MIC [18]
> 377 µM: IC50 (DNA topoisomerase 1)

COC(=O)c1c(Br)c(OC)cc(O)c1CSC[C@@H](Nc1nc(-c2ccc([N+](=O)[O-])cc2)cs1)C1=NOCCO1
64 µg/mL: MIC (Streptococcus pyogenes [19])
> 64 µg/mL: MIC (Klebsiella pneumoniae [1]) | MIC (Klebsiella pneumoniae [2]) | MIC (Staphylococcus aureus [3]) | MIC (Staphylococcus aureus [4]) | MIC (Escherichia coli) | MIC [5] | MIC (Enterococcus faecium [6]) | MIC (Enterococcus faecalis [7]) | MIC [8] | MIC (Streptococcus pyogenes [9]) | MIC (Streptococcus pyogenes [10]) | MIC (Enterococcus faecium [11]) | MIC (Staphylococcus aureus [12]) | MIC (Proteus vulgaris) | MIC (Staphylococcus aureus [13]) | MIC (Enterococcus faecalis [14]) | MIC (Streptococcus pyogenes [15]) | MIC (Staphylococcus aureus [16]) | MIC (Staphylococcus aureus [17]) | MIC [18] | MIC (Proteus mirabilis)
